System: MS2 coat protein
Assay: apparent Kd, MS2 coat protein; higher = weaker binding; RNA-MaP array; FMN 200 µM where present
Summary of the method: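 Stalled E. coli RNA polymerase transcribed each design on Illumina sequencing-chip clusters. The clusters were titrated with SNAP-549-labelled MS2 coat protein, starting at 0.7 or 1.5 nM and doubling up to 3 µM, first without ligand and then with constant ligand, in 100 mM Tris-HCl pH 7.5, 80 mM KCl, 4 mM MgCl2, BSA, DTT, yeast tRNA and Tween-20. Green signal was normalised to red-channel RNA signal and to the control-cluster median Fmax. The apparent Kd is the median of filtered binding-curve fits made for each cluster.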

[1] = designed as: OFF switch for flavin mononucleotide, no ligand
[2] = ligand present: flavin mononucleotide, designed as: OFF switch for flavin mononucleotide
[3] = designed as: ON switch for flavin mononucleotide, no ligand
[4] = ligand present: flavin mononucleotide, designed as: ON switch for flavin mononucleotide

Sequence: GAACCUCUUGUGAGGAUAUGCUGUUGAACGAGCUUGCAGAAGGCACAUGAGGAUCACCCAUGUCUCUUCUGGGU
- apparent Kd [1]: 20.4 nM
- apparent Kd [2]: 28.2 nM

Sequence: GUGAACAUGAGGAUCACCCAUGUAGCUCACUGCCAGUGGCUACAGGAUAUAGCACCUCGAGGGUGCUAGAAGGGUGGCCUAGAA
- apparent Kd [3]: 62.9 nM
- apparent Kd [4]: 16.8 nM

Sequence: CUUAGACAUGAGGAUCACCCAUGUCAGGAUAUCGUCUACCUGUGGAAACACAGGUAGACGAGAAGGGAUGUGUU
- apparent Kd [1]: 51.6 nM
- apparent Kd [2]: 41.4 nM

Sequence: CGAUAACAUAGUUAUCCGUAGCGGACAUGAGGAUCACCCAUGUAGGAUAUGUUACUCAACGAGUAACAGAAGGACAUGAGUCUU
- apparent Kd [1]: 18.1 nM
- apparent Kd [2]: 114 nM

Sequence: AGGCAGCUACAUGAGGAUCACCCAUGUCUGUUUGGAUCUUCCAGAAGGCACGUAAAAUCGGUGGGUGAGGAUAUGGUAGGUCCC
- apparent Kd [3]: 30.9 nM
- apparent Kd [4]: 9.91 nM

Sequence: AUGAGGUCAGGAUAUGCAUGGCGGGACUUGCGUCGUGGCGUGCAGAAGGGACAUGAGGAUCACCCAUGUGGACC
- apparent Kd [1]: 36.4 nM
- apparent Kd [2]: 39.5 nM

Sequence: UGUUGUAUUACAGGAUAUCUAUUAGUUUUAAUUAGAGAAGGGUAUUCACAUGAGGAUCACCCAUGUAUAUACGAGGAAGUUGUG
- apparent Kd [3]: 39.1 nM
- apparent Kd [4]: 42.2 nM

Sequence: GUCAGCUCGUGAGGAUAUACAACACUGCUUCGGCAGUGUAUUAAAAUAACAUGAGGAUCACCCAUGUAGAAGGCACGAGCUGAU
- apparent Kd [1]: 5.14 nM
- apparent Kd [2]: 6.62 nM

Sequence: CUCUCGCGAGGAUAUGAUUUAAGUAACAUGAGGAUCACCCAUGUUUUUCCGUUGUUAUGUUCAGAAGGCGCGUGAU
- apparent Kd [1]: 44.2 nM
- apparent Kd [2]: 84.3 nM

Sequence: UUGGACGUCGUAGGAUAUCUAGGAUAUUCCUACAUGAGGAUCACCCAUGUUGACAUGGAAGAAGGACAGAAGGACGAUGUCCAU
- apparent Kd [3]: 14.9 nM
- apparent Kd [4]: 11 nM

Sequence: CAUUAAUUCAUUAUAGUUAUUAUACAGGAUAUGUUACAUGAGGAUCACCCAUGUAUUCAUGGUAAACAGAAGGGUAAUUCUAGU
- apparent Kd [1]: 20.1 nM
- apparent Kd [2]: 19.7 nM

Sequence: AAAUAGGAAGGAUAUACGGCGGGAUACUGGUUCCACGUGUUACAUGAGGAUCACCCAUGUAGAAGGUCUGGUUA
- apparent Kd [1]: 24.7 nM
- apparent Kd [2]: 55.4 nM

Sequence: CAGUACUGAGGAUAUACAUGAGGAUCACCCAUGUGUUCCAGGUAGGAAACUAGCAAAAGUAGAAGGCAGUACUG
- apparent Kd [1]: 19 nM
- apparent Kd [2]: 127 nM

Sequence: GCUGCAAAGUAAGGAUAUGCCUAGGAAACCUAGGCAGAAGGUACAUGAGGAUCACCCAUGUUAACUCAAAGAGAAUAAAGCAGC
- apparent Kd [1]: 16.8 nM
- apparent Kd [2]: 28.6 nM

Sequence: AUGCUUUAUGUAGGAUAUUCAAACGGUAAGAAUGGAGAAGGACAUGAGGAUCACCCAUGUAAAAUAUUAUUAGAUAUCAUACAU
- apparent Kd [1]: 22.1 nM
- apparent Kd [2]: 19.4 nM

Sequence: ACGAUUCACUCAGGAUAUGUAUCACCUCGUUACCAACAUGAGGAUCACCCAUGUCCGUGGCUCGGACAGAAGGGAGAAGAAUCG
- apparent Kd [3]: 733 nM
- apparent Kd [4]: 220 nM

Sequence: GAAGUUAGAGGAUAUACAUGAGGAUCACCCAUGUGUGAAGUUAACUUUGUAUAUUAAUGUAGAAGGCUAACUUC
- apparent Kd [1]: 42.5 nM
- apparent Kd [2]: 118 nM

Sequence: GGGCAACAUGAGGAUCACCCAUGUCAGGAUAUUGGGCCGGGCCCGAAAGGGCCCGGAACAAGAAGGGACAGCCC
- apparent Kd [1]: 23.5 nM
- apparent Kd [2]: 24.5 nM

Sequence: GUGGAGUACGUAGGAUAUGUAGGAUAUUCCUACAUGAGGAUCACCCAUGUUGACAUGGAGGAAGGACAGAAGGACGUGCUCCAG
- apparent Kd [3]: 265 nM
- apparent Kd [4]: 256 nM

Sequence: AACAGACGUGCUCUGAGUCCACAUGAGGAUCACCCAUGUGAGAGAAGGACCCUCGAGAGAGUUGGGUAGGAUAUCUCCGAUGGG
- apparent Kd [1]: 27 nM
- apparent Kd [2]: 80.5 nM

Sequence: UGAAAUCAUGUAGGAUAUGCAUGGCGAAGCUACGCAGAAGGACAUGAGGAUCACCCAUGUGCUAGCUACCGAGUUCGGUGGCAA
- apparent Kd [1]: 103 nM
- apparent Kd [2]: 215 nM

Sequence: AUAUUAUAGAUCCAUUUAUUCAACAUGAGGAUCACCCAUGUGCAGGAUAUCGUGUGUUUUAUAAACGAGAAGGGCAAAUUCAUU
- apparent Kd [1]: 31.9 nM
- apparent Kd [2]: 96.7 nM

Sequence: AUCAGCUCGUCAGGAUAUACAUCACUGCUUCGGCAGUGUAUUAAGAUCACAUGAGGAUCACCCAUGUAGAAGGGACGAGCUGAU
- apparent Kd [1]: 31.7 nM
- apparent Kd [2]: 310 nM

Sequence: UCCUUGUCCUGAGGAUAUCCGCGGUGACCAAAAGGAGAAGGCAGGACAUGAGGAUCACCCAUGUACCCAGAAAACGUGCAGAGU
- apparent Kd [1]: 30.1 nM
- apparent Kd [2]: 197 nM

Sequence: GUAGCUAUCGGAGGAUAUUCAAUAUACAUGAGGAUCACCCAUGUUAAAGUGGGAGAAGGCCGAUAGCUACAAGAGCGAAAGCUC
- apparent Kd [3]: 13.6 nM
- apparent Kd [4]: 6 nM

Sequence: GACACGUAAGGAUAUUGAGGGUAGAUGUGAGUCUAGCCCGGCAAGAAGGUACAUGAGGAUCACCCAUGUCCCGG
- apparent Kd [1]: 13.6 nM
- apparent Kd [2]: 17 nM

Sequence: CACUGCAAUGUAGGAUAUCGACUGGAAUACAGUCGAGAAGGACAUGAGGAUCACCCAUGUACUAAUAGUGAUAAUAAAGCAGUG
- apparent Kd [1]: 14.6 nM
- apparent Kd [2]: 54.1 nM

Sequence: AUUGCUAGCGCAGGAUAUGAUGCGAAAAUUGCGUCAGAAGGGUGUAAUCUCUCAUUGCGGGAGGACAUGAGGAUCACCCAUGUC
- apparent Kd [3]: 142 nM
- apparent Kd [4]: 87 nM

Sequence: GCACUUAAGUUAGGAUAUGGAUCGGAAAACGAUCCAGAAGGAAUAUGGGAACAUGAGGAUCACCCAUGUUCCACAAACAAGUGC
- apparent Kd [3]: 55.4 nM
- apparent Kd [4]: 29 nM

Sequence: AACUCACAUGAGGAUCACCCAUGUGAGGAUAUGAUACUAUGUACUUCGGUACAUAGUAUCAGAAGGCAUGUGGG
- apparent Kd [1]: 50.5 nM
- apparent Kd [2]: 28.1 nM

Sequence: GUGCUUUGGGAGAAGGCCGAUAGCAAAGCUAUCGGAGGAUAUUCAUACCGGAAACGGACAUGAGGAUCACCCAUGUGGCACAAA
- apparent Kd [3]: 1430 nM
- apparent Kd [4]: 44.5 nM

Sequence: UCACGGGACUAAGGAUAUACAUGAACCAUUUUUGUAGAAGGUAGAAUGUUUGAUCAUAAACUAAACAUGAGGAUCACCCAUGUU
- apparent Kd [1]: 23.4 nM
- apparent Kd [2]: 21 nM

Sequence: AUACAUGAGGAUCACCCAUGUUACUGGGUCUUUUUAGAACGUAGAAGGAUGUUUUUAUACAUAACAUAGGAUAUACAAUAUUGU
- apparent Kd [1]: 51.8 nM
- apparent Kd [2]: 48.9 nM

Sequence: AGAACAUGAGGAUCACCCAUGUGAAGGUCGGUGUAUAAGGGUGAGGAUAUGCUUAAAAUAAGGAAGCAGAAGGUGCUUGGUGCA
- apparent Kd [3]: 155 nM
- apparent Kd [4]: 145 nM

Sequence: GUAGCAUACCGAGGAUAUUCAGGGCGUGGAUAUACAUGAGGAUCACCCAUGUGGCGAAAGCCUAGGGAGAAGGCGGAAUGCUAC
- apparent Kd [3]: 23.6 nM
- apparent Kd [4]: 17 nM

Sequence: UAAAUGUGAGGAUAUCAGGUGUGCUAGCGAACUGGUACAUCUGAGAAGGCACAUGAGGAUCACCCAUGUUCCUU
- apparent Kd [1]: 17 nM
- apparent Kd [2]: 61.5 nM

Sequence: ACAAGAUCAGGAUAUACAUGAGGAUCACCCAUGUAUAUCCAAAAAGGGCUUUCUACAUGUAGAAGGGAUCUUGU
- apparent Kd [1]: 13.4 nM
- apparent Kd [2]: 13.1 nM

Sequence: AGUUAAUAUCGAGGAUAUGUCUAAACACAUGAGGAUCACCCAUGUAUGUGUAUAGAAGGCGAUAUUAACAGCAUGUUACAUGCA
- apparent Kd [3]: 28.8 nM
- apparent Kd [4]: 8.58 nM

Sequence: UAUGUUUCGCAGAAGGGAACGGUUUAUAACAAUUCAGGAUAUGCGACAUGAGGAUCACCCAUGUAGCAGUAUAUAGGGUUGAAU
- apparent Kd [1]: 7.5 nM
- apparent Kd [2]: 45.9 nM

Sequence: AAAAGACAUGAGGAUCACCCAUGUGAAAACGUGCGAGGAUAUGUAUGGAAACCAUACUGUACAGAAGGCGUUUGUC
- apparent Kd [3]: 31.2 nM
- apparent Kd [4]: 31.6 nM

Sequence: AUGGGCUAGGAGAAGGGCUAGAGUGUGAUAUAUUUGCCCGCGAGCACAUGAGGAUCACCCAUGUAGCAGGAUAUCCAAGCCGGU
- apparent Kd [1]: 7.43 nM
- apparent Kd [2]: 18 nM

Sequence: GUCAUACAUGAGGAUCACCCAUGUAAGGAUAUGCUAGCGGUCGGAAGACUGACUGCUAGCAGAAGGUACAUGAU
- apparent Kd [1]: 67.1 nM
- apparent Kd [2]: 92.5 nM

Sequence: CUCGUGUGAGGAUAUCUAUUCCACGGACGGGAGUCUUGAUGAGAGAAGGCACAUGAGGAUCACCCAUGUAAUAA
- apparent Kd [1]: 140 nM
- apparent Kd [2]: 86.7 nM

Sequence: GCGAUUUUGUAGAAGGUACGUGAUAAGACAAAGUAAGGAUAUACUGACAUGAGGAUCACCCAUGUAUAAAUAGUUAACAGUCGC
- apparent Kd [3]: 18.5 nM
- apparent Kd [4]: 11.7 nM

Sequence: GUGCGGUGAGGAUAUACGUAGGUGAAAAUCUGUGUGUUCCUACAUGAGGAUCACCCAUGUAGAAGGCAUGUCAC
- apparent Kd [1]: 53.5 nM
- apparent Kd [2]: 143 nM

Sequence: GCUAUUACAGGAUAUCGUUGUUAUAACAUGAGGAUCACCCAUGUUCGGCUCGUGAUCCAGCGAGAAGGGUGGACGC
- apparent Kd [1]: 71.7 nM
- apparent Kd [2]: 73 nM

Sequence: CUCGUGUAAGGAUAUGCGAGCCGCGGAAAUACACCGCGGAGGUAGAAGGUACAUGAGGAUCACCCAUGUAAAAC
- apparent Kd [1]: 25.5 nM
- apparent Kd [2]: 103 nM

Sequence: GGAGCCCAGUCAGGAUAUGUAACGCUUAGGCUGUUACAUGAGGAUCACCCAUGUUUCACCGUGAAACAGAAGGGACAUUUGGCU
- apparent Kd [3]: 382 nM
- apparent Kd [4]: 122 nM

Reference: the EternaBench riboswitch data
